Drawing on the array DNA melting data of Ke et al. (doi:10.1101/2024.01.08.574731), this text covers folding enthalpy and Tm for 73 sequences.

A short description of series [1]: folding enthalpy; higher = less favourable; fluorescence melt of hairpins on a sequencing array, two-state fit. Conditions: sodium 0.088 M. The procedure, abridged:
(§1)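 With Cy3 and quencher oligos annealed, library hairpins on a sequenced MiSeq flow cell were imaged for Cy3 fluorescence in 50 mM Na-HEPES pH 8.0, 25 mM NaCl, in 2.5 °C steps up to 60 °C. Melting temperature and folding enthalpy were derived from bootstrapped two-state fits of signals normalised to pre-quench Cy3 and to control constructs. Four replicates were combined by inverse variance, with fitted temperatures raised by 9.35 °C to match UV melts.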

A short description of series [2]: melting temperature; fluorescence melt of hairpins on a sequencing array, two-state fit, raised by 9.35 °C to match UV melts. Conditions: sodium 0.088 M. The procedure, abridged: as §1

As to GGCTTCCGAAAGGACGCC (((.(((....))).))), the folding enthalpy in series [1] is -42 kcal/mol. In addition, the Tm in series [2] came to 57.2 °C.
Taken in the same sequence, the figures for GGCTTCGAAAGAATAGCC ((((((....)))..))) were -27.6 kcal/mol and 45.3 °C.
Turning to GGCTTCGGAAACGAAGTC (.(((((....))))).), in series [1], the folding enthalpy was -30.1 kcal/mol. Besides, the Tm in series [2] is 53.5 °C.
For GGCTTGCGAAAGCAGCC (((.(((....)))))), the folding enthalpy in series [1] was -29.1 kcal/mol. In addition, in series [2], the Tm was determined as 65.3 °C.
Take GGCTTGCGAAAGCAGGCC (((.(((....))).))): the folding enthalpy in series [1] was -31.3 kcal/mol. Also, the Tm in series [2] came out at 69.2 °C.
Turning to GGCTTGCGAAAGCATGCC (((.(((....))).))), the folding enthalpy in series [1] is -31.4 kcal/mol. The Tm in series [2] is 66.6 °C.
Take GGCTTGGGAAACCAAACC ((.((((....)))).)): the folding enthalpy in series [1] was -27.8 kcal/mol. Also, the Tm in series [2] was 41 °C.
GGCTTGGGAAACCAAGTC (.(((((....))))).): in series [1], the folding enthalpy was -29.4 kcal/mol. In addition, the Tm in series [2] is 52.4 °C.
The matching figures for GGCTTTCGAAAGAAGGCC (((.(((....))).))): -40.9 kcal/mol and 56.7 °C.
On to GGCTTTCGAAAGAATGCC (((.(((....))).))), for which the folding enthalpy in series [1] is -41 kcal/mol. Also, the Tm in series [2] came out at 54.8 °C.
In the case of GGCTTTGGAAACGAAGCC (((((.(....).))))), the folding enthalpy in series [1] is -43.6 kcal/mol. The Tm in series [2] stood at 54 °C.
For the sequence GGGAAAGGAAACTTCCCC (((.(((....))).))), the folding enthalpy in series [1] is -23.3 kcal/mol. For the same sequence, the Tm in series [2] came out at 36.8 °C.
In the case of GGGAAAGGAAACTTTCCC (((((((....))))))), the folding enthalpy in series [1] is -47 kcal/mol. The Tm in series [2] amounted to 57.7 °C.
The matching figures for GGGAACCCGAAAGGGCCC (((..(((....)))))): -15.4 kcal/mol and 45.9 °C.
As for GGGAACGAAAGTTAACCC ((((((....)))..))), the folding enthalpy in series [1] is -19.8 kcal/mol. For the same sequence, in series [2], the Tm came out at 35.1 °C.
The matching figures for GGGAACGAAAGTTACCC ((((((....))).))): -30 kcal/mol and 53.8 °C.
For GGGAACGAAAGTTAGCCC ((((((....)))..))), in series [1], the folding enthalpy is -17.2 kcal/mol. Also, the Tm in series [2] was 33.1 °C.
Consider GGGAACGAAAGTTATCCC ((((((....)))..))), for which the folding enthalpy in series [1] was -23.3 kcal/mol. For the same sequence, the Tm in series [2] stood at 36.6 °C.
For the sequence GGGAACGAAAGTTCGCCC ((((((....)))..))), the folding enthalpy in series [1] is -14.8 kcal/mol. The Tm in series [2] was 46.4 °C.
The matching figures for GGGAAGAAATTCCC (((((....))))): -19.9 kcal/mol and 44.6 °C.
The matching figures for GGGAAGCGAAAGCTCCCC (((.(((....))).))): -21.7 kcal/mol and 61.5 °C.
In the case of GGGAAGGGAAACCTCCCC (((.(((....))).))), in series [1], the folding enthalpy is -21.6 kcal/mol. In addition, the Tm in series [2] is 45.2 °C.
The matching figures for GGGAAGGGAAACCTTTCC ((.((((....)))).)): -24.4 kcal/mol and 45.7 °C.
Take GGGAATCGAAAGATACCC (((.(((....))).))): the folding enthalpy in series [1] is -30.1 kcal/mol. The Tm in series [2] was 49.6 °C.
The matching figures for GGGAATCGAAAGATCCC (((.(((....)))))): -24.6 kcal/mol and 49.7 °C.
The matching figures for GGGAATGAAAATTCCC ((((((....)))))): -40.6 kcal/mol and 56 °C.
The matching figures for GGGACAGGAAACTGTCTC (.(((((....))))).): -28.1 kcal/mol and 51.1 °C.
As to GGGACAGGAAACTGTTCC ((.((((....)))).)), in series [1], the folding enthalpy was -36.8 kcal/mol. Moreover, in series [2], the Tm was 51.4 °C.
Taken in the same sequence, the figures for GGGACCACGAAAGTGCCC (((..(((....)))))) were -15.7 kcal/mol and 40 °C.
Turning to GGGACCGAAAGGTAACCC ((((((....)))..))), in series [1], the folding enthalpy is -18.9 kcal/mol. Also, in series [2], the Tm amounted to 46.1 °C.
In the case of GGGACCGAAAGGTTGCCC ((((((....)))..))), the folding enthalpy in series [1] was -14.5 kcal/mol. For the same sequence, in series [2], the Tm was found to be 37.6 °C.
In the case of GGGACCGCGAAAGCGCCC (((..(((....)))))), the folding enthalpy in series [1] was -12.5 kcal/mol. Moreover, the Tm in series [2] was determined as 39.2 °C.
For GGGACCGGAAACGACCCC (((..((....))..))), the folding enthalpy in series [1] was -25.2 kcal/mol. Also, the Tm in series [2] came to 35.5 °C.
Taken in the same sequence, the figures for GGGACGGGAAACCGTTCC ((.((((....)))).)) were -35.2 kcal/mol and 57.2 °C.
For GGGACGTCGAAAGACCCC (((..(((....)))))), the folding enthalpy in series [1] was -18.4 kcal/mol. Also, the Tm in series [2] came to 41 °C.
Take GGGACTGGAAACAGTCTC (.(((((....))))).): the folding enthalpy in series [1] was -20.6 kcal/mol. In addition, the Tm in series [2] was found to be 51.7 °C.
Regarding GGGAGAACGAAAGTTCCC (((..(((....)))))), the folding enthalpy in series [1] was -17.1 kcal/mol. Besides, the Tm in series [2] stood at 47.7 °C.
Consider GGGAGACCGAAAGGTCCC (((..(((....)))))), for which, in series [1], the folding enthalpy was -12.8 kcal/mol. In addition, the Tm in series [2] is 53.2 °C.
For GGGAGAGGAAACCCTCCC (((((.(....).))))), the folding enthalpy in series [1] is -28.6 kcal/mol. Also, the Tm in series [2] was determined as 47.6 °C.
For the sequence GGGAGAGGAAACTCCCCC (((.(((....))).))), the folding enthalpy in series [1] was -17.8 kcal/mol. For the same sequence, the Tm in series [2] stood at 49.4 °C.
Regarding GGGAGAGGAAACTCTCTC (.(((((....))))).), the folding enthalpy in series [1] was -21.4 kcal/mol. For the same sequence, the Tm in series [2] was 46.2 °C.
Taken in the same sequence, the figures for GGGAGCCGAAAGGCACCC (((.(((....))).))) were -29.5 kcal/mol and 67.1 °C.
For GGGAGCGAAAGCTGCCCC ((((((....)))..))), in series [1], the folding enthalpy is -12.6 kcal/mol. Moreover, the Tm in series [2] was 58.1 °C.
For GGGAGGCGAAAGCCACCC (((.(((....))).))), in series [1], the folding enthalpy is -25.1 kcal/mol. Also, the Tm in series [2] is 65.6 °C.
With GGGAGGGAAACCTCCC ((((((....)))))), the folding enthalpy in series [1] is -32 kcal/mol. In addition, the Tm in series [2] was determined as 65.8 °C.
Taken in the same sequence, the figures for GGGAGGGGAAACCCTTCC ((.((((....)))).)) were -32.4 kcal/mol and 51.6 °C.
Taken in the same sequence, the figures for GGGAGGTCGAAAGACCCC (((..(((....)))))) were -14.4 kcal/mol and 54.5 °C.
For GGGAGTCGAAAGACACCC (((.(((....))).))), the folding enthalpy in series [1] is -30 kcal/mol. The Tm in series [2] was 56.9 °C.
Consider GGGAGTGCGAAAGCACCC (((..(((....)))))), for which the folding enthalpy in series [1] is -11.6 kcal/mol. The Tm in series [2] turned out to be 55.2 °C.
The matching figures for GGGAGTGGAAACATTCCC ((((.((....)).)))): -33.5 kcal/mol and 48.2 °C.
With GGGATAACGAAAGTTCCC (((..(((....)))))), the folding enthalpy in series [1] was -26.7 kcal/mol. In series [2], the Tm turned out to be 42.4 °C.
As for GGGATACGAAAGTACCCC (((.(((....))).))), the folding enthalpy in series [1] is -37.4 kcal/mol. Further, the Tm in series [2] came to 50.8 °C.
Regarding GGGATACGAAAGTAGCCC (((.(((....))).))), the folding enthalpy in series [1] is -43.9 kcal/mol. Moreover, the Tm in series [2] was 63.1 °C.
Taken in the same sequence, the figures for GGGATAGGAAACTACCCC (((.(((....))).))) were -23 kcal/mol and 38.7 °C.
Taken in the same sequence, the figures for GGGATAGGAAACTGTTCC ((.(.((....)).).)) were -16.5 kcal/mol and 28.6 °C.
In the case of GGGATCGAAAGATCCCCC ((((((....)))..))), in series [1], the folding enthalpy was -10.2 kcal/mol. Further, the Tm in series [2] was determined as 68.2 °C.
In the case of GGGATCGAAAGATCGCCC ((((((....)))..))), the folding enthalpy in series [1] is -15.3 kcal/mol. For the same sequence, the Tm in series [2] stood at 47.2 °C.
Taken in the same sequence, the figures for GGGATCGAAAGATCTCCC ((((((....)))..))) were -14.1 kcal/mol and 47.2 °C.
The matching figures for GGGATCGAAAGATTGCCC ((((((....)))..))): -14.6 kcal/mol and 32.6 °C.
The matching figures for GGGATCGAAAGATTTCCC ((((((....)))..))): -19 kcal/mol and 32.3 °C.
GGGATGCGAAAGCACCC (((.(((....)))))): the folding enthalpy in series [1] was -21.4 kcal/mol. Further, the Tm in series [2] was determined as 60 °C.
For the sequence GGGATGGGAAACCGTTCC ((.(.((....)).).)), the folding enthalpy in series [1] is -27 kcal/mol. Further, the Tm in series [2] was 39.1 °C.
Regarding GGGATGGGAAACTATCCC (((((.(....).))))), in series [1], the folding enthalpy is -30.5 kcal/mol. Besides, in series [2], the Tm came out at 49.8 °C.
Taken in the same sequence, the figures for GGGATTCGAAAGAACCC (((.(((....)))))) were -25.5 kcal/mol and 47.1 °C.
The matching figures for GGGCAATCGAAAGATCCC (((..(((....)))))): -21.5 kcal/mol and 34 °C.
Taken in the same sequence, the figures for GGGCACCCGAAAGGGCCC (((..(((....)))))) were -36.7 kcal/mol and 58 °C.
On to GGGCACGAAAGTGGGCCC ((((((....)))..))), for which the folding enthalpy in series [1] was -31.8 kcal/mol. For the same sequence, in series [2], the Tm came out at 58.4 °C.
Consider GGGCACGAAAGTGTTCCC ((((((....)))..))), for which the folding enthalpy in series [1] was -17.7 kcal/mol. For the same sequence, in series [2], the Tm was determined as 46.1 °C.
Consider GGGCACGCGAAAGCGCCC (((..(((....)))))), for which the folding enthalpy in series [1] is -16.2 kcal/mol. Further, the Tm in series [2] was 58.7 °C.
GGGCACGGAAACATGCCC (((((.(....).))))): the folding enthalpy in series [1] is -37.6 kcal/mol. Besides, the Tm in series [2] worked out at 51.5 °C.
For the sequence GGGCACGGAAACGCGCCC ((((.((....)).)))), in series [1], the folding enthalpy was -44 kcal/mol. The Tm in series [2] turned out to be 64.3 °C.
Take GGGCAGGGAAACCTGCTC (.(((((....))))).): the folding enthalpy in series [1] is -20 kcal/mol. For the same sequence, the Tm in series [2] is 59.6 °C.
The matching figures for GGGCAGGGAAACCTGTCC ((.((((....)))).)): -43.9 kcal/mol and 57.1 °C.
